rRNA inh HTS = selective bacterial rRNA inhibition in E. coli; GFP signal change (wild-type ribosome), % (concentration not given with the values); E. coli WT GFP vs humanized-ribosome RFP mutants, fluorescence, 24 h; active compounds read low; DMSO median 0, no signal -100; 350,000 compounds, 1.6% hits;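 active = significant combined selectivity score with lowered wild-type GFP, culture density cut under 30%, mutant RFP and density less affected; inactive = any of these conditions unmet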
E-selectin induc = E-selectin induction on HUVECs; P16581; HUVEC E-selectin immunofluorescence imaging; normalized: neutral wells 0, TNF-alpha wells 100; 260,000 compounds, 0.37% hits; activation, % at 7.58 µM; AID 686992;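 active = mean E-selectin-positive cell signal at least 10% of the positive control, reached in at least 60% of replicates, without over 20% cell loss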
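assay system = HUVEC, human umbilical vein endothelial cells | input = 3,000 HUVEC seeded per well | medium = EGM-2 growth medium on 0.1% gelatin-coated wells | dosing = one compound dose added by pin transfer | signal = immunofluorescence imaging | read-out basis = % PE-positive cells | control set = TNF-alpha, DMSO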
MLL AF4-AF9 inh = blocks AF4 peptide binding to human AF9. P42568. 350,000 compounds, 0.47% hits. AlphaScreen, biotin-AF4 peptide binding to FLAG-AF9. inhibition, % at 10 µM;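 active = every replicate reaching a set inhibition limit, whatever the replicate mean, cut at about 25% in these data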;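 note: 0% = plate neutral control median and 100% = total signal loss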
SIRT5 inh = blocks human SIRT5 desuccinylation of peptide | Q9NXA8 | Purified SirT5, succinyl-peptide AMC, trypsin-coupled fluorescence | inhibition, % at 15 µM | 330,000 compounds, 1.1% hits | AID 652115; in the data active = inhibition above about 15%
Target sequence (Q9NXA8 whole entry, looked up): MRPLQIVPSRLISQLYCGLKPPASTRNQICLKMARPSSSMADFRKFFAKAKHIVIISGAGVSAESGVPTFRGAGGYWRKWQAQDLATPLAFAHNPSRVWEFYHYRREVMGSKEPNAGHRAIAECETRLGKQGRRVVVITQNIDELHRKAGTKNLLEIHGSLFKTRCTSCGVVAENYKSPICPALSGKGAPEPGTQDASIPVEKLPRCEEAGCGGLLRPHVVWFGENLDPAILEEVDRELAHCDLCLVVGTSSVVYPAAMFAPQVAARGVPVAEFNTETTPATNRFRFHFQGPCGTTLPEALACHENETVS
S100A4 MyoIIA = blocks human S100A4 binding to myosin IIA peptide | P26447 | 360,000 compounds, 0.14% hits | S100A4/TAMRA-MyoIIA peptide fluorescence polarization | inhibition, % at 10.7 µM;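 active = mean inhibition of at least 70% across replicates, with every replicate also reaching that level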
Target sequence (P26447 whole entry, looked up): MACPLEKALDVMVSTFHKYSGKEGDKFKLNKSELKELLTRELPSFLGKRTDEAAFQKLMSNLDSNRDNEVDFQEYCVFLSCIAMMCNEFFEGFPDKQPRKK
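System – human S100A4 monomer protein, biochemical binding assay · Buffer or medium – Calcium-containing HEPES buffer, pH 7.2 · Timing – 5 min between mix addition and reading · Also added – TAMRA-labelled myosin IIA heavy-chain peptide probe, 5 nM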
ERAP1 inh = ERAP1 (human) enzyme inhibition. Q9NZ08. recombinant ERAP1, Leu-AMC fluorescence, 60 min. inhibition, % at 10.7 µM. 340,000 compounds, 0.15% hits;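 active = mean replicate inhibition of at least 30%, or all replicates individually reaching that 30% level; inactive = mean below 30% and not every replicate reaching it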;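 note: 0% = neutral control wells and 100% = L-leucinethiol positive control wells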
* = called active by the depositor; . = no result shown. Compounds with a hit are over-represented: about 3.4% of the library has one in this group of screens.

SMILES	rRNA inh HTS	E-selectin induc	MLL AF4-AF9 inh	SIRT5 inh	S100A4 MyoIIA	ERAP1 inh
O=S1(=O)CC(N2CCCC2)CN1Cc1cn(Cc2ccccc2)nn1 (centres undefined)	9.4	0.0	-5.7	27.8*	-1.8	-2.4
CNC[C@@H]1Oc2ccccc2CC(=O)N(C)C[C@@H]1C	-0.3	.	.	.	.	.
O=C(N[C@H]1C=C[C@@H](CC(=O)N2CCOCC2)O[C@@H]1CO)c1ccccn1	3.0	-0.5	-4.3	-1.2	10.0	-0.4
COc1cc(/C=C/C(=O)OCC(=O)N2CCCc3ccccc32)ccc1OCC#N	-23.8*	.	3.6	4.7	5.2	1.6
C/C=C/c1ccc2c(c1)O[C@@H](CN(C)C(=O)CN(C)C)[C@H](C)CN([C@@H](C)CO)S2(=O)=O	4.4	-0.2	-2.0	1.7	5.3	-0.5
CN(C)Cc1c(O)ccc2ccccc12	-50.9	.	31.4*	2.7	-11.1	2.2
CCOc1ccc(CCNC(=O)COC(=O)Cn2cnc3c2c(=O)n(C)c(=O)n3C)cc1OCC	6.8	0.6	1.8	-5.4	-3.5	47.8*
Cc1ccc(/C=C2/SC(=Nc3ccc(F)cc3)NC2=O)s1	7.3	-0.1	-0.6	0.9	9.0	81.5*
COc1ccc(S(=O)(=O)N2C[C@H](O)COC[C@@H]3O[C@H](CC(=O)NCc4ccc(Cl)c(Cl)c4)CC[C@H]32)cc1	-9.1	0.2	3.2	4.0	7.6	-0.3
CN1C(=O)c2cc(NC(=O)c3ccc(Cl)cc3)ccc2OC[C@@H]2O[C@H](CC(=O)NCc3cccc(F)c3)CC[C@@H]21	-10.7	0.2	-1.0	1.5	7.0	0.3
NS(=O)(=O)c1ccc(N/N=C/c2ccc(O)cc2O)c([N+](=O)[O-])c1	10.3	-1.9	-13.0	14.4	-6.5	.
FC(F)(F)c1cccc(NC(=S)Nc2ccc(Cl)c(Cl)c2)c1	-49.2*	-0.1	-3.1	0.6	-6.8	0.3
O=C(O)c1cccc(NN=C2c3ccccc3-c3ccccc32)c1	-52.6*	.	2.0	6.0	-7.6	3.3
Cc1noc(C)c1S(=O)(=O)Nc1ccc2c(c1)C(=O)N([C@H](C)CO)C[C@@H](C)[C@@H](CN(C)Cc1ccc(Cl)c(Cl)c1)O2	-13.6	.	3.4	2.7	6.3	0.6
CCOc1ccc(-c2nc(C#N)c(N3CCN(Cc4ccccc4)CC3)o2)cc1	8.6	-0.1	52.9*	0.6	2.0	7.9
CCN(CC)S(=O)(=O)c1ccc(O)c(C(=O)OCC(=O)NC23CC4CC(CC(C4)C2)C3)c1	-20.6*	-0.2	-2.5	-1.8	3.1	2.8
COc1ccc2c3c([nH]c2c1)[C@@H](CO)N(C(=O)C1CCCCC1)CC31CN(Cc2nccs2)C1	-5.4	-0.2	15.1	.	.	.
O=C(CSc1nc2scc(-c3ccccc3)c2c(=O)[nH]1)N1CCCCC1	-35.3*	0.4	-3.1	3.5	-4.1	-1.1
CN1CCN(C(=O)C[C@@H]2CC[C@@H](NC(=O)Cc3ccccn3)[C@H](CO)O2)CC1	1.8	3.3	-2.6	9.0	-1.2	-2.3
Cn1cccc1-c1cc(C(=O)N/N=C/c2ccc(F)cc2)[nH]n1	-13.2	.	11.3	-5.0	2.7	-2.3
O=C(N/N=C\c1cc2c(cc1Cl)OCO2)c1cccnc1	4.8	-0.2	-0.5	-1.5	-9.7	-4.2
C[C@H](NC(=O)C[C@@H]1CC[C@H]2[C@@H](COC[C@@H](O)CN2Cc2ccc(C(F)(F)F)cc2)O1)c1ccccc1	0.7	-0.2	0.3	16.6*	-3.9	-1.9
O=S(=O)(/N=C(/c1ccccc1)N1CCOCC1)c1ccc(F)cc1	7.5	.	-1.6	-2.6	0.6	-0.4
O=[N+]([O-])c1ccc(N/N=C/c2cccc(O)c2O)cc1	-30.6*	.	1.7	0.8	-2.5	2.8
C[C@@H]1CCCCO[C@H](CN(C)Cc2ccc(C(F)(F)F)cc2)[C@H](C)CN([C@@H](C)CO)C(=O)c2cc(NS(=O)(=O)c3ccccc3)ccc2O1	-0.5	-0.2	2.4	5.4	2.8	4.3
SMILES	rRNA inh HTS	E-selectin induc	MLL AF4-AF9 inh	SIRT5 inh	S100A4 MyoIIA	ERAP1 inh
CC(C)c1cn(CC[C@H]2CC[C@H](NC(=O)c3cccc(F)c3)[C@@H](CO)O2)nn1	1.6	-0.4	-0.7	-0.3	5.9	2.5
COc1ccc(C(=O)NC(=S)NCc2cccnc2)cc1OC	-28.5*	-2.1	-3.0	7.6	-5.2	-1.1
CCC1(C)NC(C(=O)O)Cc2c1[nH]c1ccccc21 (centres undefined)	15.2	0.3	0.3	-1.6	6.6	0.1
CCOc1ccc(-c2nc(C#N)c(N3CCOCC3)o2)cc1	-10.3	-0.3	5.2	-6.9	4.7	3.6
O=C(O)COc1ccccc1C=NNc1ccc([N+](=O)[O-])cc1S(=O)(=O)Nc1ccc(Cl)cc1	-23.0	0.0	-0.7	10.7	-11.6	-2.0
Cc1c(O)ccc2c(CN3CCN(CCO)CC3)cc(=O)oc12	.	-0.1	.	.	.	.
CC(C)C[C@H](NC(=O)c1nc[nH]c1C(=O)NC1CCNCC1)C(=O)OC(C)(C)C	2.9	0.1	-10.7	17.5*	2.0	-2.7
CO[C@@H]1CN(C)C(=O)c2ccc(NC(=O)Nc3ccc(C(F)(F)F)cc3)cc2OC[C@@H](C)NC[C@@H]1C	-59.2	-0.1	8.3	.	-11.8	0.0
CNC[C@H]1Oc2c(NC(=O)NC(C)C)cccc2C(=O)N([C@H](C)CO)C[C@@H]1C	1.6	.	-0.8	-1.8	-6.0	-2.1
C[C@@H]1CN([C@@H](C)CO)C(=O)c2cc(C#C[C@@H](C)O)cnc2O[C@@H]1CN(C)C(=O)Cc1ccncc1	8.7	0.1	-1.6	-0.1	6.4	-0.9
C[C@H]1CN([C@@H](C)CO)S(=O)(=O)c2ccc(C#Cc3ccccc3F)cc2O[C@@H]1CN(C)C(=O)Cc1ccccc1	-1.1	-0.3	-8.2	0.9	-1.1	-5.1
C[C@H]1CN([C@@H](C)CO)S(=O)(=O)c2ccc(C#Cc3ccccc3F)cc2O[C@H]1CN(C)C(=O)c1ccc2c(c1)OCO2	0.2	-0.2	-1.6	16.8*	-4.9	5.0
C[C@H]1CN([C@@H](C)CO)C(=O)Cc2cc(NC(=O)Nc3ccc(F)cc3)ccc2O[C@H]1CN(C)CC1CC1	3.0	.	10.3	6.7	-2.2	-1.3
O=C(N[C@H]1CC[C@H](CC(=O)N2CCN(c3ccccc3)CC2)O[C@@H]1CO)c1ccncc1	0.7	-0.6	1.3	-0.1	-16.2	-3.4
Cc1cc2c(Nc3ccccc3)ncnc2s1	4.3	7.7	-2.2	15.6*	-3.1	1.6
O=C(N/N=C/C=C/c1ccccc1[N+](=O)[O-])c1cc(-c2ccccc2)n[nH]1	-34.3*	.	5.4	3.9	-2.8	5.9
Oc1c(C=C2N=c3ccccc3=N2)sc(=S)n1-c1ccccc1	-3.3	3.3	2.7	-6.9	-11.6	0.3
